pEC50: −log10 of the molar value. Where a name gives a salt, the structure may show the parent alone.
Experiments:
Type in all cases: functional, organism-based
Oryctolagus cuniculus [1] = species on record: Oryctolagus cuniculus; experiment: Inhibition of the constrictor response to electrical stimulation in rabbit ear artery.
How it was run: (§1)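 Isolated perfused rabbit ear artery in Krebs-Henseleit (95% O2/5% CO2, 35 °C, pH 7.4), stabilized ≥1 h. Sympathetic nerves field-stimulated every 4 min (0.7-ms pulses, 75 V, 10-15 Hz trains of 300-500 ms). Compound superfused at increasing concentrations, 4 min each. Read-out is the rise in perfusion pressure; IC50 from least-squares curves.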

Rattus norvegicus = species on record: Rattus norvegicus; experiment: Concentration necessary to cause 50% increase in cAMP formation(by adenylate cyclase) relative to the maximum increase caused by the compound
How it was run: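 Rat caudate homogenate (male Charles River rats, 225-300 g), made at 0 °C in 50 mM Tris-maleate pH 7.4 with 2 mM EGTA; incubated with test compound at increasing concentrations, 2 mM MgSO4, 5 mM aminophylline, and [14C]ATP (final 0.65 mM) for 3 min at 30 °C. [14C]cAMP isolated on alumina/Dowex columns and counted; quadruplicates; least-squares dose-response curves.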

Oryctolagus cuniculus [2] = species on record: Oryctolagus cuniculus; experiment: Concentration necessary to inhibit 50% of the constrictor response to electrical stimulation in rabbit ear artery; I=Inactive; how it was run: as §1

Row | Structure (SMILES) | pEC50 (Oryctolagus cuniculus [1]) | pEC50 (Rattus norvegicus) | EC50 (Oryctolagus cuniculus [2])
1 | CN1CCc2c(cc(O)c(O)c2Cl)C(c2ccc(O)cc2)C1 (stereo not given) | 7.05 | ~5.00 | –
2 | CCCN(CCC)CCc1ccc(O)c2c1CC(=O)N2 [SKF-89124A] | 8.70 | – | –
3 | CCCCN(CCC)CCc1ccc(O)c(O)c1 | 7.32 | – | –
4 | CCCN(CCC)CCc1ccc(O)c(O)c1 | 7.22 | – | –
5 | CN1CCc2cccc3c2[C@H]1Cc1ccc(O)c(O)c1-3 [APOMORPHINE] | 7.36 | – | –
6 | OCC(O)CN1CCc2c(cc(O)c(O)c2Cl)C(c2ccc(O)cc2)C1 (stereo not given) | < 5.00 | – | –
7 | NCCc1ccc(O)c(O)c1 [DOPAMINE] | 7.42 | – | –
8 | Oc1cc2c(cc1O)CCNCC2 | 7.92 | – | –
9 | NC1CCc2cc(O)c(O)cc2C1 (stereo not given) | 7.77 | – | –
10 | Oc1ccc(C2CNCCc3c2cc(O)c(O)c3Cl)cc1 (stereo not given) [FENOLDOPAM MESYLATE] | 6.00 | 7.24 | –
11 | Oc1ccc(C2CN(C/C=C/c3ccccc3)CCc3c2cc(O)c(O)c3Cl)cc1 (stereo not given) | – | – | Not Active

Further lines, results first:

Row | pEC50 (Oryctolagus cuniculus [1]) | pEC50 (Rattus norvegicus) | EC50 (Oryctolagus cuniculus [2]) | Structure (SMILES)
12 | 6.91 | 7.82 | – | C=CCN1CCc2c(cc(O)c(O)c2Cl)C(c2ccc(O)cc2)C1 (stereo not given)
13 | 5.00 | – | – | C/C=C/CN1CCc2c(cc(O)c(O)c2Cl)C(c2ccc(O)cc2)C1 (stereo not given)
14 | 6.30 | 6.00 | – | OCCN1CCc2c(cc(O)c(O)c2Cl)C(c2ccc(O)cc2)C1 (stereo not given)
15 | 5.57 | 6.19 | – | C#CCN1CCc2c(cc(O)c(O)c2Cl)C(c2ccc(O)cc2)C1 (stereo not given)
16 | 5.77 | 5.96 | – | Oc1ccc(C2CN(CC3CC3)CCc3c2cc(O)c(O)c3Cl)cc1 (stereo not given)
17 | 6.00 | 6.26 | – | CCCN1CCc2c(cc(O)c(O)c2Cl)C(c2ccc(O)cc2)C1 (stereo not given)
18 | 7.08 | 8.05 | – | C=CCN1CCc2c(cc(O)c(O)c2Cl)[C@@H](c2ccc(O)cc2)C1
19 | 5.52 | < 5.00 | – | C=CCN1CCc2c(cc(O)c(O)c2Cl)[C@H](c2ccc(O)cc2)C1
20 | 6.12 | 6.90 | – | C=CCN1CCc2c(cc(O)c(O)c2Cl)C(c2cccc(O)c2)C1 (stereo not given)
